Data: ChEMBL document CHEMBL3045217, “Factors affecting the synergy of thiabendazole, sodium bicarbonate, and heat to control postharvest green mold of citrus fruit” (J Agric Food Chem, 2008)

Legend:
Penicillium digitatum [1] = assay: Fungicidal activity against Penicillium digitatum infected Valenica oranges assessed as fruit weight loss at 600 mg/L treated for 1 min at 20 degC postharvest at 20 hr after fungal conidial inoculation measured after 21 days of storage at 17 degC in presence of 2% SBC (water Rvb = 11.89%); assay type: functional
Penicillium digitatum [2] = assay: Fungicidal activity against Penicillium digitatum infected Valenica oranges assessed as fruit weight loss at 400 mg/L treated for 1 min at 40 degC postharvest at 20 hr after fungal conidial inoculation measured after 14 days of storage at 17 degC in presence of 2% SBC (water Rvb = 9.20%); assay type: functional
Penicillium digitatum [3] = assay: Fungicidal activity against Penicillium digitatum infected Valenica oranges assessed as fruit weight loss at 200 mg/L treated for 1 min at 50 degC postharvest at 20 hr after fungal conidial inoculation measured after 7 days of storage at 17 degC (water Rvb = 3.23%); assay type: functional
Penicillium digitatum [4] = assay: Fungicidal activity against Penicillium digitatum infected Valenica oranges assessed as fruit weight loss at 400 mg/L treated for 1 min at 40 degC postharvest at 20 hr after fungal conidial inoculation measured after 7 days of storage at 17 degC (water Rvb = 3.42%); assay type: functional
Penicillium digitatum [5] = assay: (§1) Fungicidal activity against TBZ-resistant Penicillium digitatum infected Valencia oranges assessed as postharvest green mold incidence at 400 mg/L treated for 1 min at 40 degC at 20 hr after fungal conidial inoculation measured after 7 days of storage at 20 degC in presence of 0.5% SBC (water Rvb = 81.7%); assay type: functional
Penicillium digitatum [6] = assay: Fungicidal activity against TBZ-resistant Penicillium digitatum infected Valencia oranges assessed as postharvest green mold incidence at 400 mg/L treated for 1 min at 40 degC at 20 hr after fungal conidial inoculation measured after 7 days of storage at 20 degC (water Rvb = 90.0%); assay type: functional
Penicillium digitatum [7] = assay: Fungicidal activity against Penicillium digitatum infected Valenica oranges assessed as fruit weight loss at 400 mg/L treated for 1 min at 40 degC postharvest at 20 hr after fungal conidial inoculation measured after 21 days of storage at 17 degC in presence of 2% SBC (water Rvb = 13.47%); assay type: functional
Penicillium digitatum [8] = assay: Fungicidal activity against TBZ-resistant Penicillium digitatum infected Nova mandarins assessed as postharvest green mold incidence at 600 mg/L treated for 1 min at 20 degC at 20 hr after fungal conidial inoculation measured after 5 days of storage at 20 degC (water Rvb = 100%); assay type: functional
Fruit [9] = assay: Drug residues in Citrus sinensis cvs. Valencia late (Valencia oranges) at 400 mg/L treated for 1 min at 40 degC postharvest measured after 20 days of storage at 17 degC in presence of 0.5% SBC by GC analysis; assay type: ADME
How it was run: (§2)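 'Valencia' oranges were dipped 1 min in TBZ at 600 mg/L (20 °C, ±0.5, 1 or 2% wt/vol SBC), 400 mg/L (40 °C, ±SBC) or 200 mg/L (50 °C, alone), then air-dried. They were sampled at 0, 10 and 20 days at 17 °C. Peel of five fruit was frozen, and 5 g of homogenate was extracted with ethyl acetate/hexane (1/1) plus NaCl. The extract was dried under N2, taken up in acetone and analysed by GC. Results are mg/kg on a whole-fruit basis.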

Fruit [10] = assay: Drug residues in Citrus sinensis cvs. Valencia late (Valencia oranges) at 600 mg/L treated for 1 min at 20 degC postharvest measured after 20 days of storage at 17 degC by GC analysis; assay type: ADME; how it was run: as §2
Penicillium digitatum [11] = assay: Fungicidal activity against Penicillium digitatum infected Valenica oranges assessed as fruit weight loss at 200 mg/L treated for 1 min at 50 degC postharvest at 20 hr after fungal conidial inoculation measured after 21 days of storage at 17 degC (water Rvb = 8.83%); assay type: functional
Penicillium digitatum [12] = assay: as §1, with “600” for “400”, “20” for “40”, “1%” for “0.5%”, “54.2%)” for “81.7%)”; assay type: functional
Fruit [13] = assay: Drug residues in Citrus sinensis cvs. Valencia late (Valencia oranges) at 400 mg/L treated for 1 min at 40 degC postharvest measured after 10 days of storage at 17 degC in presence of 0.5% SBC by GC analysis; assay type: ADME; how it was run: as §2
Fruit [14] = assay: Drug residues in Citrus sinensis cvs. Valencia late (Valencia oranges) at 600 mg/L treated for 1 min at 20 degC postharvest measured after 10 days of storage at 17 degC in presence of 0.5% SBC by GC analysis; assay type: ADME; how it was run: as §2
Fruit [15] = assay: Drug residues in Citrus sinensis cvs. Valencia late (Valencia oranges) at 400 mg/L treated for 1 min at 40 degC postharvest measured immediately post-drug treatment by GC analysis; assay type: ADME; how it was run: as §2
Fruit [16] = assay: Drug residues in Citrus sinensis cvs. Valencia late (Valencia oranges) at 600 mg/L treated for 1 min at 20 degC postharvest measured immediately post-drug treatment in presence of 0.5% SBC by GC analysis; assay type: ADME; how it was run: as §2
Penicillium digitatum [17] = assay: Fungicidal activity against TBZ-resistant Penicillium digitatum infected Nova mandarins assessed as postharvest green mold incidence at 200 mg/L treated for 1 min at 50 degC at 20 hr after fungal conidial inoculation measured after 5 days of storage at 20 degC (water Rvb = 95.0%); assay type: functional
Penicillium digitatum [18] = assay: (§3) Fungicidal activity against TBZ-resistant Penicillium digitatum infected Nova mandarins assessed as postharvest green mold incidence at 400 mg/L treated for 1 min at 40 degC at 20 hr after fungal conidial inoculation measured after 5 days of storage at 20 degC in presence of 2% SBC (water Rvb = 61.7%); assay type: functional
Penicillium digitatum [19] = assay: as §3, with “0.5%” for “2%”, “83.3%)” for “61.7%)”; assay type: functional
Penicillium digitatum [20] = assay: Fungicidal activity against TBZ-resistant Penicillium digitatum infected Nova mandarins assessed as postharvest green mold incidence at 400 mg/L treated for 1 min at 40 degC at 20 hr after fungal conidial inoculation measured after 5 days of storage at 20 degC (water Rvb = 96.7%); assay type: functional
Inner fruit = assay: Drug residues in Citrus sinensis cvs. Salustiana (Salustiana oranges) inner fruit at 600 mg/L treated for 3 min at 50 degC postharvest measured after overnight incubation at 17 degC by GC analysis; assay type: ADME; settings: 0.05 h
How it was run: (§4)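 'Salustiana' oranges were washed with water and air-dried. They were dipped 1 or 3 min in TBZ 600 mg/L at 20 or 50 °C, or 1 min in TBZ 600 mg/L plus 2% SBC at 20 °C, then dried overnight at 17 °C in the dark. Surface residue was taken by water extraction and wax residue by chloroform extraction. Inner residue was measured in fruit after both extractions. Extracts were dried under N2, taken up in acetone and analysed by GC. Values are mg/kg on a whole-fruit basis.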

Cuticular wax [21] = assay: Drug residues in Citrus sinensis cvs. Salustiana (Salustiana oranges) cuticular wax at 600 mg/L treated for 3 min at 50 degC postharvest measured after overnight incubation at 17 degC by GC analysis; assay type: ADME; settings: 0.05 h; how it was run: as §4
Cuticular wax [22] = assay: Drug residues in Citrus sinensis cvs. Salustiana (Salustiana oranges) cuticular wax at 600 mg/L treated for 3 min at 20 degC postharvest measured after overnight incubation at 17 degC by GC analysis; assay type: ADME; settings: 0.05 h; how it was run: as §4
Fruit surface = assay: Drug residues on Citrus sinensis cvs. Salustiana (Salustiana oranges) fruit surface at 600 mg/L treated for 1 min at 20 degC postharvest measured after overnight incubation at 17 degC in presence of 2% SBC by GC analysis; assay type: ADME; how it was run: as §4

Work on `c1ccc2[nH]c(-c3cscn3)nc2c1` [THIABENDAZOLE] yielded an Activity (Penicillium digitatum [1]) of 13.39%, an Activity (Penicillium digitatum [2]) of 9.45% and an Activity (Penicillium digitatum [3]) of 2.98%. The Activity (Penicillium digitatum [4]) was 3.22%, the Activity (Penicillium digitatum [5]) was 14.2% and the Activity (Penicillium digitatum [6]) was 55.8%. For the same compound, the Activity (Penicillium digitatum [7]) was 13.98%, the Activity (Penicillium digitatum [8]) was 98.3% and the Drug uptake (Fruit [9]) was 0.79 mg/kg. For the same compound, the Drug uptake (Fruit [10]) was 1.54 mg/kg, the Activity (Penicillium digitatum [11]) was 8.54% and the Activity (Penicillium digitatum [12]) was 25%. For the same compound, the Drug uptake (Fruit [13]) was 0.76 mg/kg, the Drug uptake (Fruit [14]) was 1.4 mg/kg and the Drug uptake (Fruit [15]) was 0.83 mg/kg. For the same compound, the Drug uptake (Fruit [16]) was 1.25 mg/kg, the Activity (Penicillium digitatum [17]) was 65% and the Activity (Penicillium digitatum [18]) was 23.3%. The Activity (Penicillium digitatum [19]) was 70%, the Activity (Penicillium digitatum [20]) was 88.3% and the Drug uptake (Inner fruit) was 0.4 mg/kg. For the same compound, the Drug uptake (Cuticular wax [21]) was 0.48 mg/kg, the Drug uptake (Cuticular wax [22]) was 0.11 mg/kg and the Drug uptake (Fruit surface) was 0.53 mg/kg.
